Source: ChEMBL document CHEMBL3217724, “Synthesis and evaluation of a series of benzothiophene acrylonitrile analogs as anticancer agents” (Medchemcomm, 2013)
Calls of active or inactive are those of the source. No cut-off for these calls is given here.

Experiments:
Malme-3M = assay: Growth inhibition of human MALME-3M cells; type: functional
Procedure, shortened: (§1)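 NCI 60-human-cancer-cell-line panel, five-dose screen after a preliminary screen. GI50 is the molar concentration giving 50% growth inhibition.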

[1] = Growth inhibition of human HCC2998 cells; type: functional; settings: HCC 2998; procedure, shortened: as §1
A549 = assay: Growth inhibition of human A549 cells; type: functional; procedure, shortened: as §1
T47D = assay: Growth inhibition of human T47D cells; type: functional
Procedure, shortened: (§2)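 NCI 60-cell-line panel, five-dose screen; GI50 is the molar concentration giving 50% growth inhibition.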

M14 = assay: Growth inhibition of human M14 cells; type: functional; procedure, shortened: as §1
HL-60(TB) = assay: Growth inhibition of human HL-60(TB) cells; type: functional; procedure, shortened: as §1
PC-3 [2] = assay: Growth inhibition of human PC3 cells after 72 hrs by Alamar Blue assay; type: functional; settings: PC-3, 72 h
Procedure, shortened: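 PC3 prostate cancer cells and docetaxel-resistant PC3-DR cells were exposed to drug for 72 hours in 96-well format. Viability was read with AlamarBlue dye and GI50 derived. Resistance is the GI50 in PC3-DR over the GI50 in parental PC3.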

RPMI-8226 = assay: Growth inhibition of human RPMI8226 cells; type: functional; procedure, shortened: as §1
[3] = Growth inhibition of human MOLT4 cells; type: functional; settings: MOLT-4; procedure, shortened: as §1
[4] = Growth inhibition of human OVCAR4 cells; type: functional; settings: OVCAR-4; procedure, shortened: as §1
[5] = Growth inhibition of human BT549 cells; type: functional; settings: BT-549; procedure, shortened: as §1
[6] = Growth inhibition of human NCI-ADR-RES cells; type: functional; procedure, shortened: as §1
DU-145 = assay: Growth inhibition of human DU145 cells; type: functional; procedure, shortened: as §1
NCI-H460 = assay: Growth inhibition of human NCI-H460 cells; type: functional; procedure, shortened: as §1
COLO 205 = assay: Growth inhibition of human COLO205 cells; type: functional; procedure, shortened: as §1
PC-3 [7] = assay: cells; settings: Homo sapiens, PC-3, 72 h
[8] = Growth inhibition of human Hs578T cells; type: functional; settings: Hs-578T; procedure, shortened: as §1
[9] = Growth inhibition of human UO31 cells; type: functional; settings: UO-31; procedure, shortened: as §2
[10] = Growth inhibition of human LOXIMVI cells; type: functional; settings: LOX IMVI; procedure, shortened: as §1
786-0 = assay: Growth inhibition of human 786-0 cells; type: functional; procedure, shortened: as §1
SN12C = assay: Growth inhibition of human SN12C cells; type: functional; procedure, shortened: as §2
SK-MEL-2 = assay: Growth inhibition of human SK-MEL-2 cells; type: functional; procedure, shortened: as §1
[11] = Growth inhibition of human OVCAR8 cells by Alamar Blue assay; type: functional; settings: OVCAR-8
Procedure, shortened: (§3)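 Cell viability was read with AlamarBlue dye in 96-well format and GI50 values derived, to assess P-gp effects. Cells were P-gp-expressing NCI/ADR-Res ovarian cancer cells and L-MDR1 porcine epithelial cells, each with its non-expressing parent line. P-gp expression was confirmed by Western blot with β-actin as loading control. Resistance is the GI50 in the P-gp line over the GI50 in the parent line.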

[12] = Growth inhibition of P-gp expressing human NCI-ADR-RES cells by Alamar Blue assay; type: functional
Procedure, shortened: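 72-h cytotoxicity in 96-well plates with AlamarBlue viability dye, giving GI50. Line 1 uses docetaxel-resistant PC3 prostate cells (PC3-DR), and line 2 uses NCI/ADR-Res ovarian cells. P-gp expression in both was confirmed by Western blot, with β-actin as the loading control.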

[13] = Growth inhibition of human EKVX cells; type: functional; procedure, shortened: as §1
MCF7 = assay: Growth inhibition of human MCF7 cells; type: functional; procedure, shortened: as §1
[14] = Growth inhibition of human OVCAR8 cells; type: functional; settings: OVCAR-8; procedure, shortened: as §1
SK-MEL-28 = assay: Growth inhibition of human SK-MEL-28 cells; type: functional; procedure, shortened: as §1
[15] = Growth inhibition of human OVCAR3 cells; type: functional; settings: OVCAR-3; procedure, shortened: as §1
NCI-H23 = assay: Growth inhibition of human NCI-H23 cells; type: functional; procedure, shortened: as §1
[16] = Growth inhibition of human SF295 cells; type: functional; settings: SF-295; procedure, shortened: as §1
HT-29 = assay: Growth inhibition of human HT-29 cells; type: functional; procedure, shortened: as §1
[17] = Growth inhibition of pig LLC-PK1 cells by Alamar Blue assay; type: cell-based, Sus scrofa; procedure, shortened: as §3
NCI-H322M = assay: Growth inhibition of human NCI-H322M cells; type: functional; procedure, shortened: as §1
SK-MEL-5 = assay: Growth inhibition of human SK-MEL-5 cells; type: functional; procedure, shortened: as §1
SNB-75 = assay: Growth inhibition of human SNB75 cells; type: functional; procedure, shortened: as §2
HCT-116 = assay: Growth inhibition of human HCT116 cells; type: functional; procedure, shortened: as §1
Tubulin (Homo sapiens) = Tubulin (Homo sapiens) (UniProt P68371+Q9H4B7+P0DPH7+P68366+Q13509+Q71U36+P04350+Q3ZCM7+P07437+P68363+Q9BQE3+Q6PEY2+Q13885+Q9BVA1+Q9BUF5); assay: Inhibition of tubulin polymerization (unknown origin) after 1 hr; type: protein-complex assay
Procedure, shortened: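 Purified tubulin was allowed to polymerize for 1 h with increasing concentrations of compound. Docetaxel and vinblastine were the stabilizing and destabilizing references.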

[18] = target: T1, Tubulin beta (Homo sapiens) (UniProt P68371+Q9H4B7+Q13509+P04350+Q3ZCM7+P07437+Q13885+Q9BVA1+Q9BUF5+A6NNZ2); assay: Inhibition of tubulin beta in human PC3 cells assessed as multiple spindle-poles formation at 100 nM after 24 hrs by DAPI-staining based immunofluorescence assay; type: cell-based; settings: PC-3
Procedure, shortened: (§4)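 PC3 cells were treated 24 h at 100 nM, with docetaxel 100 nM for comparison. Tubulin immunofluorescence with DAPI nuclear counterstain was used to score chromosome overduplication and multiple spindle poles.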

SNB-19 = assay: Growth inhibition of human SNB19 cells; type: functional; procedure, shortened: as §2
[19] = Growth inhibition of human HOP92 cells; type: functional; settings: HOP-92; procedure, shortened: as §1
CAKI-1 = assay: Growth inhibition of human Caki1 cells; type: functional; procedure, shortened: as §1
[20] = target: T1, Tubulin beta (Homo sapiens); assay: Inhibition of tubulin beta in human PC3 cells assessed as chromosomal overduplication at 100 nM after 24 hrs by DAPI-staining based immunofluorescence assay; type: cell-based; settings: PC-3; procedure, shortened: as §4
PC-3 [21] = assay: Induction of apoptosis in human PC3 cells assessed as formation of mitotic castastrophe at 10 to 100 nM after 72 hrs by Hoechst 33342 staining; type: functional, cell-based
Procedure, shortened: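 PC3 prostate cancer cells were treated 72 h at 10 and 100 nM. Nuclei were stained with Hoechst 33342 and visualized by fluorescence imaging.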

KM12 = assay: Growth inhibition of human KM12 cells; type: functional; procedure, shortened: as §1
NCI-H522 = assay: Growth inhibition of human NCI-H522 cells; type: functional; procedure, shortened: as §1
SF-268 = assay: Growth inhibition of human SF268 cells; type: functional; procedure, shortened: as §1
ACHN = assay: Growth inhibition of human ACHN cells; type: functional; procedure, shortened: as §1
SK-OV-3 = assay: Growth inhibition of human SKOV3 cells; type: functional; procedure, shortened: as §2
SW-620 = assay: Growth inhibition of human SW620 cells; type: functional; procedure, shortened: as §2
CCRF-CEM = assay: Growth inhibition of human CCRF-CEM cells; type: functional; procedure, shortened: as §1
NCI-H226 = assay: Growth inhibition of human NCI-H226 cells; type: functional; procedure, shortened: as §1
LLC-PK1 [22] = assay: Resistance factor, ratio of GI50 for pig LLC-PK1 cells expressing MDR1 to GI50 for pig LLC-PK1 cells; set-up: species or system Sus scrofa
Procedure, shortened: (§5)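 Porcine epithelial L-MDR1 (P-gp expressing) cells and their non-expressing parent line were exposed to compound for 72 h. Viability was read with AlamarBlue dye and GI50 derived. P-gp expression was verified by Western blot with β-actin as loading control. The resistance ratio compares GI50 in MDR1 versus parent cells.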

SR = assay: Growth inhibition of human SR cells; type: functional; procedure, shortened: as §2
MDA-MB-231 = assay: Growth inhibition of human MDA-MB-231 cells; type: functional; procedure, shortened: as §1
HOP-62 = assay: Growth inhibition of human HOP62 cells; type: functional; procedure, shortened: as §1
[23] = Growth inhibition of human SF539 cells; type: functional; settings: SF-539; procedure, shortened: as §1
K562 = assay: Growth inhibition of human K562 cells; type: functional; procedure, shortened: as §1
TK-10 = assay: Growth inhibition of human TK10 cells; type: functional; procedure, shortened: as §2
MDA-MB-435 = assay: Growth inhibition of human MDA-MB-435 cells; type: functional; procedure, shortened: as §1
LLC-PK1 [24] = assay: Growth inhibition of pig LLC-PK1 cells expressing MDR1 by Alamar Blue assay; type: functional; settings: Sus scrofa; procedure, shortened: as §5
U-251 = assay: Growth inhibition of human U251 cells; type: functional; procedure, shortened: as §2
[25] = Growth inhibition of human OVCAR5 cells; type: functional; settings: OVCAR-5; procedure, shortened: as §1
PC-3 [26] = assay: Growth inhibition of human PC3 cells; type: functional; procedure, shortened: as §1
[27] = Growth inhibition of human HCT15 cells; type: functional; settings: HCT-15; procedure, shortened: as §1
PC-3 [28] = assay: Induction of beta tubulin de-stabilization in human PC3 cells at 1 to 100 nM after 24 hrs by DAPI-staining based immunofluorescence assay; type: cell-based
Procedure, shortened: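 PC3 cells were treated 24 h at 1, 10 and 100 nM, then immunostained for beta-tubulin with DAPI nuclear counterstain. Docetaxel (stabilizer) and vinblastine (destabilizer) at 10 nM served as references.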

[29] = Growth inhibition of human RXF393 cells; type: functional; settings: RXF 393; procedure, shortened: as §1
A498 = assay: Growth inhibition of human A498 cells; type: functional; procedure, shortened: as §1

SMILES: COc1cc(/C(C#N)=C/c2cc3ccccc3s2)cc(OC)c1OC
- GI50 (Malme-3M): 23.3 nM
- GI50 [1]: 16.3 nM
- GI50 (A549): 41.2 nM
- GI50 (T47D): > 100 nM
- GI50 (M14): 37.9 nM
- GI50 (HL-60(TB)): 24.4 nM
- GI50 (PC-3 [2]): 8.6 nM
- GI50 (RPMI-8226): 28.6 nM
- GI50 [3]: 39.7 nM
- GI50 [4]: > 100 nM
- GI50 [5]: 36.6 nM
- GI50 [6]: 27.5 nM
- GI50 (DU-145): 21.1 nM
- GI50 (NCI-H460): 35.9 nM
- GI50 (COLO 205): 46.9 nM
- GI50 (PC-3 [7]): 7.6 nM
- GI50 [8]: 42.7 nM
- GI50 [9]: 52.4 nM
- GI50 [10]: 48.7 nM
- GI50 (786-0): 12.2 nM
- GI50 (SN12C): 68.4 nM
- GI50 (SK-MEL-2): 41.6 nM
- GI50 [11]: 5.2 nM
- GI50 [12]: 3.2 nM
- GI50 [13]: 52.1 nM
- GI50 (MCF7): 40.2 nM
- GI50 [14]: 23.5 nM
- GI50 (SK-MEL-28): > 100 nM
- GI50 [15]: 23 nM
- GI50 (NCI-H23): 52.3 nM
- GI50 [16]: 33.7 nM
- GI50 (HT-29): 31.9 nM
- GI50 [17]: 9.7 nM
- GI50 (NCI-H322M): 51.7 nM
- GI50 (SK-MEL-5): 34.4 nM
- GI50 (SNB-75): 41.5 nM
- GI50 (HCT-116): 49.4 nM
- inhibition (Tubulin (Homo sapiens)): Dose-dependent effect
- inhibition [18]: Active
- GI50 (SNB-19): 44 nM
- GI50 [19]: 17.9 nM
- GI50 (CAKI-1): 51.4 nM
- inhibition [20]: Active
- Activity (PC-3 [21]): Active
- GI50 (KM12): 22.2 nM
- GI50 (NCI-H522): 29.7 nM
- GI50 (SF-268): 46.7 nM
- GI50 (ACHN): 73.2 nM
- GI50 (SK-OV-3): 47.2 nM
- GI50 (SW-620): 40.8 nM
- GI50 (CCRF-CEM): 25.1 nM
- GI50 (NCI-H226): > 100 nM
- RatioGI50 (LLC-PK1 [22]): 1.2
- GI50 (SR): 46.6 nM
- GI50 (MDA-MB-231): 33 nM
- GI50 (HOP-62): 98.9 nM
- GI50 [23]: 24.8 nM
- GI50 (K562): 30.4 nM
- GI50 (TK-10): 36.3 nM
- GI50 (MDA-MB-435): 23.5 nM
- GI50 (LLC-PK1 [24]): 11.7 nM
- GI50 (U-251): 50 nM
- GI50 [25]: 61.5 nM
- GI50 (PC-3 [26]): 45 nM
- GI50 [27]: 46.1 nM
- Activity (PC-3 [28]): Active
- GI50 [29]: 24.9 nM
- GI50 (A498): 28.8 nM
